Bioassay records from PubChem BioAssay.
pCIP destab: p/CIP-EGFP fusion destabilizers, primary screen, fluorescence, F442A cells; Q05BA5; 16 h; decrease of EGFP signal, % at 10 µM; 290,000 compounds, 0.01% hits;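 active means EGFP signal decrease of at least 30% at 10 µM or well 3 SD below plate mean, unless failing retest; inactive means the rest, including hits failing retest or dose response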
PHOSPHO1 block: PubChem AID 1565 | 290,000 compounds, 1.1% hits | inhibition, % at 13.3 µM | recombinant PHOSPHO1, absorbance phosphatase assay | Phosphoethanolamine/phosphocholine phosphatase (Homo sapiens), Q8TCT1; in the data active means inhibition above about 60%
TbMetRS inhib: T. brucei MetRS inhibitors, primary screen, biochemical, luminescence | methionyl-tRNA synthetase (Trypanosoma brucei brucei) | purified T. brucei MetRS, ATP depletion, Kinase-Glo luminescence | inhibition, % at 11.9 µM | 360,000 compounds, 0.4% hits;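 active means inhibition above a per-plate cutoff of the control wells' mean inhibition plus 3 SD, cut at about 5.5% in these data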
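Measured by: Kinase-Glo luciferase luminescence reporting remaining unconsumed ATP. Material: purified T. brucei MetRS enzyme. Doses: 11.9 µM compound single dose, 0.9% DMSO. Medium: HEPES buffer containing pyrophosphatase, BSA, spermine, DTT. Times: 15 min preincubation, 2 h reaction, all 25 °C. Reagent: methionine, ATP and bulk E. coli tRNA.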
APOBEC3G inh: APOBEC3G DNA deaminase inhibitors, primary screen, biochemical, fluorescence, single-stranded DNA substrate, uHTS; DNA dC->dU-editing enzyme APOBEC-3G (Homo sapiens), Q9HC16; AID 493012, 2011; inhibition, % at 20 µM; recombinant A3G, ssDNA deamination FAM/TAMRA fluorescence; 330,000 compounds, 0.28% hits;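 active means inhibition of at least 40% at 20 µM, with no more than 30% in the related APOBEC3A deaminase screen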
APOBEC3A inh: APOBEC3A ssDNA deaminase inhibitors, primary screen, selectivity assay for APOBEC3G inhibitor project, biochemical, FAM/TAMRA oligo cleavage fluorescence. DNA dC->dU-editing enzyme APOBEC-3A (Homo sapiens), P31941. recombinant A3A, FAM/TAMRA ssDNA deamination fluorescence. inhibition, % at 20 µM. 330,000 compounds, 0.41% hits;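 active means at least 40% inhibition at 20 µM here, with at most 30% in a related deaminase screen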
Target sequence (P31941 whole entry, looked up): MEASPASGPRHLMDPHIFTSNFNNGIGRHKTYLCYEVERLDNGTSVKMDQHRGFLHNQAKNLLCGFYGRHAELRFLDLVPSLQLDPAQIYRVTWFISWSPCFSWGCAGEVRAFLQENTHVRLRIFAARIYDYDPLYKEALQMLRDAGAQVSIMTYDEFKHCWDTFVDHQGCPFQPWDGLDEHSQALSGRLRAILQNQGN
APOBEC3A confirm: APOBEC3A deaminase inhibitors, retest, confirmation, selectivity assay for APOBEC3G inhibitor project, biochemical, single concentration, fluorescence readout. shares compounds with APOBEC3A inh. recombinant A3A, ssDNA deaminase UDG fluorescence assay. inhibition, % at 20 µM. 1,400 compounds, 63% hits;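 active means inhibition reaching a set limit, 80% of the first screen's cutoff, at 20 µM in any replicate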
UDG A3A counter: E. coli UDG inhibitors, confirmation, counter-screen for APOBEC3A inhibitor project, biochemical, single concentration, fluorescence, FAM/TAMRA oligo | shares compounds with APOBEC3A inh | UDG counterscreen, FAM/TAMRA uracil oligo fluorescence | inhibition, % at 20 µM | 1,000 tested, under 10 active; call rule not given here
Numbers stand for hits; n = inactive; x = no result shown; ! = a repeat was not active. Only some compounds are listed: those with a hit (about 1.8% of all), similar ones and a draw of the others.

SMILES	pCIP destab	PHOSPHO1 block	TbMetRS inhib	APOBEC3G inh	APOBEC3A inh	APOBEC3A confirm	UDG A3A counter
CC[N+]12CCC(CC1)C(C(O)(c1ccccc1)c1ccccc1)C2 (centres undefined)	n	n	n	n	n	x	x
CN1C(=O)NC(=O)/C(=C/c2ccc([N+](=O)[O-])s2)C1=O	n	n	n	n	n	x	x
Cc1ccc2c(c1)C1C[N+](C)(CC(=O)c3ccc(Cl)cc3Cl)CCC1N2C(=O)c1ccc(F)cc1 (centres undefined)	x	x	n	n	79	79	n
CCN(CC)C(=O)c1ccc2c(c1)C1C(Cl)C(Sc3ccccc3[N+](=O)[O-])CC1C(C(=O)O)N2 (centres undefined)	n	n	n	n	n	x	x
C[N+]12CCC(CC1)C(C(O)(c1cccc(Cl)c1)c1cccc(Cl)c1)C2 (centres undefined)	n	n	n	n	86	75	n
CN1C(=O)NC(=O)/C(=C\c2ccc([N+](=O)[O-])o2)C1=O	n	n	n	n	65	54	x
CC(C)[N+]12CCC(CC1)C(C(O)(c1ccccc1)c1ccccc1)C2 (centres undefined)	n	n	n	x	x	63	x
CCN(CC)P(=O)(c1n(CC)cc[n+]1CC)N(CC)CC	n	n	n	n	86	73	n
CCOc1ccccc1N=C1SCCCN1C	n	92	n	n	47	73	n
Cc1cc(C(=O)CN2CCCC2)c(C)n1-c1ccc(F)cc1	n	n	n	n	n	x	x
Cc1ccc(C(O)(c2ccc(C)c(C)c2)C2CN3CCC2CC3)cc1C (centres undefined)	n	n	n	n	n	x	x
CCOC(=O)[C@]12Cc3cc(OC)ccc3[C@H]1N(C(C)C)C(=O)c1cc(OC)ccc12	x	x	n	x	x	x	x
Cn1c[n+](C)cc1C(O)c1ccccc1 (centres undefined)	n	96!	n	n	60	51	n
C/C=C1/C[N+]2(C)CCC34C(=C(C=O)[C@H]1C[C@@H]32)Nc1ccccc14 (some centres undefined)	x	x	n	n	n	x	x
c1ccc2[nH]c(CCN3CCCCC3)nc2c1	x	x	n	x	x	x	x
O=c1[nH]c2ccccc2n1C1CCN(C(c2ccccc2OC(F)(F)F)c2nnnn2-c2ccc3c(c2)OCCO3)CC1 (centres undefined)	x	x	n	x	x	x	x
COc1ccc(-n2c(C)cc(C(=O)C[N+]34CCN(CC3)CC4)c2C)cc1	n	n	n	n	59	70	n
C[C@]12CC[C@H]3[C@@H](CCC4=CC(=O)CC[C@@]43C)[C@@H]1CC[C@@H]2O	x	x	n	n	n	x	x
O=C1NCN(c2ccccc2)C12CCN(C(c1ccccc1)c1nnnn1C1CCCC1)CC2 (centres undefined)	x	x	n	x	x	x	x
CCN1C[C@]2(OC(=O)c3ccccc3NC(C)=O)CCC(OC)C34C5C[C@H]6C(OC)[C@]5(O)[C@](O)(C[C@@H]6OC)C(C[C@@H]32)[C@H]14 (some centres undefined)	n	n	n	n	n	x	x
Cc1ccc2c(c1Cl)NC(C(=O)O)C1CC(Sc3ccccc3[N+](=O)[O-])C(Cl)C21 (centres undefined)	n	n	n	n	41	n	x
COc1ccc(C(C)=O)cc1CN1CC=C(c2ccccc2)CC1	n	n	n	n	56	33	n
CCOc1c(P(=S)(N(C)C)N(C)C)c(C)nn1-c1ccccc1	n	n	n	n	42	n	x
CCCC[N+]12CCC(CC1)C(C(=O)c1cccs1)C2 (centres undefined)	n	n	n	n	67	78	n
